pIC50: −log10 of the molar value. Values belong to the molecule of their own block, whether it stands above or below them.
Assays:
[1] = tested on: BV-2; assay: Inhibition of LPS-induced COX-2 expression in mouse BV2 cells at 20 uM pretreated for 15 mins followed by LPS-stimulation after 24 hrs by western blot analysis relative to control; assay type: functional
Summary of the method: (§1)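 BV-2 cells at 80% confluence, serum-free medium for 24 h. Cells given DMSO or compound, then LPS 150 ng/mL for 24 h. Lysate supernatants run on SDS-PAGE, blotted to PVDF, probed with anti-COX-2 or anti-iNOS and HRP secondary, detected by ECL. Protein levels expressed as fold of control. Mean ± SD of three experiments.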

[2] = tested on: BV-2; assay: Inhibition of LPS-induced iNOS expression in mouse BV2 cells at 20 uM pretreated for 15 mins followed by LPS-stimulation after 24 hrs by western blot analysis relative to control; assay type: functional; summary of the method: as §1
[3] = tested on: BV-2; assay: Inhibition of LPS-induced nitric oxide production in mouse BV2 cells pretreated for 30 mins followed by LPS-stimulation after 24 hrs by Griess assay; assay type: functional, cell-based
Summary of the method: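 BV2 cells seeded at 5 × 10^5 per well for 16 h, then moved to phenol red-free DMEM. Cells pretreated 30 min with vehicle or compound (2, 10, 20, 40 μM), then given LPS 150 ng/mL for 24 h. Supernatant nitrate reduced with nitrate reductase and cofactors for 1 h at RT in the dark. Griess A and B added for 20 min, then A550 read. Nitrite obtained by regression against NaNO2 standards, and IC50 derived. Curcumin used as positive control.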

[4] = tested on: BV-2; assay: Inhibition of LPS-induced COX-2 expression in mouse BV2 cells pretreated for 15 mins followed by LPS-stimulation after 24 hrs by western blot analysis; assay type: functional, cell-based
Summary of the method: (§2)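 Western blot in BV-2 microglia after serum-free conditioning for 24 h. Compound given at 2, 5, 10 and 20 μM, then LPS 150 ng/mL for 24 h. iNOS and COX-2 detected by ECL and expressed relative to control. IC50 calculated from the concentration–response data.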

[5] = Cytotoxicity against mouse BV2 cells assessed as cell viability at 20 uM after 24 hrs by MTT assay relative to control; assay type: cell-based, BV-2; details: read-out: Activity
Summary of the method: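 BV-2 cells grown in DMEM with 10% heat-inactivated FBS at 37 °C under 5% CO2. Medium switched to 0.5% FBS at 85% confluence before treatment. Viability measured after 24 h compound exposure by colorimetric MTT reduction. Mean ± SD of three individual experiments.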

[6] = tested on: BV-2; assay: Inhibition of LPS-induced iNOS expression in mouse BV2 cells pretreated for 15 mins followed by LPS-stimulation after 24 hrs by western blot analysis; assay type: functional, cell-based; summary of the method: as §2

SMILES: CCCCCc1cccc(O)c1CO
fold change (FC) [1]: 5.6
fold change (FC) [2]: 3.4

pIC50 [3]: 4.66
pIC50 [4]: 4.78
pIC50 [6]: 5.09
SMILES: C=C1CO[C@@H]2C=C3CCC[C@H](C)[C@@]3(C)C[C@@]12O
fold change (FC) [1]: 2.1
fold change (FC) [2]: 1.8
inhibition [3]: Dose-dependent effect
inhibition [4]: Dose-dependent effect
viability at 24 h, 20 µM [5]: 87.7%
inhibition [6]: Dose-dependent effect

pIC50 [3]: 5.35
SMILES: COc1cc(/C=C/C(=O)CC(=O)/C=C/c2ccc(O)c(OC)c2)ccc1O [CURCUMIN]

pIC50 [3]: 4.47
pIC50 [4]: 4.90
pIC50 [6]: 4.94
SMILES: C=C(C)[C@@H]1Cc2cc(CO)ccc2O1
fold change (FC) [1]: 2.4
fold change (FC) [2]: 1.9
inhibition [4]: Dose-dependent effect
viability at 24 h, 20 µM [5]: 85.9%
inhibition [6]: Dose-dependent effect

SMILES: CCCCC1OC(=O)c2c(O)cccc21 (configuration not stated)
fold change (FC) [1]: 6.5
fold change (FC) [2]: 4.3

SMILES: O=C1C[C@H](O)Cc2cc(O)cc(O)c21
fold change (FC) [1]: 4.9
fold change (FC) [2]: 2.9

SMILES: CC1=C2[C@@H](C=C3CCC[C@H](C)[C@@]3(C)[C@H]2O)OC1=O
fold change (FC) [1]: 6.4
fold change (FC) [2]: 3.2
viability at 24 h, 20 µM [5]: 90.2%

SMILES: C=C(C=O)[C@@H]1C[C@@]2(C)C(=CC1=O)CCC[C@@H]2C
viability at 24 h, 20 µM [5]: 46.1%

SMILES: CC1=C2[C@@H](C=C3C=CC[C@H](C)[C@@]3(C)[C@H]2O)OC1=O
fold change (FC) [1]: 4.9
fold change (FC) [2]: 4.5
viability at 24 h, 20 µM [5]: 79.3%

SMILES: C=C(C)[C@@H]1Cc2cc(C=O)ccc2O1
fold change (FC) [1]: 4.2
fold change (FC) [2]: 3

SMILES: C=C(CO)C1=C[C@@]2(C)C(=CC1=O)CCC[C@@H]2C
fold change (FC) [1]: 3.7
fold change (FC) [2]: 3.6
viability at 24 h, 20 µM [5]: 73.8%

SMILES: C=C(C=O)[C@@H]1C[C@@]2(C)C(=C[C@H]1O)CCC[C@@H]2C
viability at 24 h, 20 µM [5]: 44.6%
